Results on 16 compounds are retold here after PubChem BioAssay.

The source made the active and inactive calls.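 Rule for the calls, unless noted: active = viability loss from added drug above about 55%, and viability with drug at most 40%, in both replicates (limit read from the data, passing the limit was not always enough); inconclusive = both conditions met in only one replicate; inactive = neither replicate meets both conditions.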

The nature of test [1]: reducers of endogenous Her2 protein level, primary screen, SKBR3 breast tumor cells, AlphaScreen, ATP viability (AID 461;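 active = Her2 level under about 52% in both replicate screens, with viability over 70% of control, limit read from the data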;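 for Her2 level: lower value means less Her2 protein in the cells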;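 for viability: percent of carrier control wells set as 100% viability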). Particulars: 18-24 h, measured here: SKBR3 viability, ATP luminescence, at 10 µM. (Bead proximity is the source of the signal in Alpha formats.)
In test [2] the target is Receptor tyrosine-protein kinase erbB-2 (Homo sapiens) (UniProt P04626). The description is as above. Particulars: 18-24 h, at 10 µM, stronger effect = lower value.
Chain of Receptor tyrosine-protein kinase erbB-2 (Homo sapiens) (P04626 whole entry, looked up): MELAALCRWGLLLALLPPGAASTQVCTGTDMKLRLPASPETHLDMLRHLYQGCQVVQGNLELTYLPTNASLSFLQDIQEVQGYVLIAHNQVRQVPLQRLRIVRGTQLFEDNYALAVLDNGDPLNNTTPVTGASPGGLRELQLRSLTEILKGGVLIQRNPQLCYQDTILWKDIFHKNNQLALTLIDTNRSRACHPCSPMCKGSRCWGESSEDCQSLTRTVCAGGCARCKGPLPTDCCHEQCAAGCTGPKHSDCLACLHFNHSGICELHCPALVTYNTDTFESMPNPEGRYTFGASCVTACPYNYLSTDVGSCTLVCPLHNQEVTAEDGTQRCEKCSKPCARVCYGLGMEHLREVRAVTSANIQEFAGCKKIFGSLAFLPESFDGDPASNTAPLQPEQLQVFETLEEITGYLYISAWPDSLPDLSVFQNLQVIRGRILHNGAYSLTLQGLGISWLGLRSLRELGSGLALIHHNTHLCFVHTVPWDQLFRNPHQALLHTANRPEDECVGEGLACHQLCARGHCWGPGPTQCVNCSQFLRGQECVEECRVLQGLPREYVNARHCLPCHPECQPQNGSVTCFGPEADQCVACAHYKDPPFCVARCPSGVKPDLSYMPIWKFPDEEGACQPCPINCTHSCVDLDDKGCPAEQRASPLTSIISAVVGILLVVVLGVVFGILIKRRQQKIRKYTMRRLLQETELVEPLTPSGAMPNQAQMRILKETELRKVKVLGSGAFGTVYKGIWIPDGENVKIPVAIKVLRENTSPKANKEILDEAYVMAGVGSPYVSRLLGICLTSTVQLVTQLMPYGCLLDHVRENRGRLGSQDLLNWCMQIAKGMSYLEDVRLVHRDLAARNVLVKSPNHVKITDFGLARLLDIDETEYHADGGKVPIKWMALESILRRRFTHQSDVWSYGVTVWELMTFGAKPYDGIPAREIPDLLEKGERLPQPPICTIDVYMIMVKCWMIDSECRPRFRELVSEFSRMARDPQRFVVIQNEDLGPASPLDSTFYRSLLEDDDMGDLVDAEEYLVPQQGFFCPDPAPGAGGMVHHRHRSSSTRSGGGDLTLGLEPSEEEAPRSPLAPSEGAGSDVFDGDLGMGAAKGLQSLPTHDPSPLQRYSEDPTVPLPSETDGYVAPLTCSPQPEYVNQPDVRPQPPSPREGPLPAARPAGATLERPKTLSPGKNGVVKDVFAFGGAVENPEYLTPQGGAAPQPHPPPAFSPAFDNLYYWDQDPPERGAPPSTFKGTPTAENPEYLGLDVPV
The nature of test [3]: SK-BR-3 cell growth inhibitors, pilot screen, 24 h, human (AID 572;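 active = viability at or below 10% of carrier control in both of two separate runs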;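 note: compound exposure lasted between 18 and 24 h rather than exactly 24 h; 100% = carrier-treated control wells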). The conditions noted are these: SK-BR-3 viability, CellTiter-Glo luminescence, at 10 µM, stronger effect = lower value. In general terms: Cellular ATP, detected with luciferase, serves as a proxy for viable cell number.
Test [4] is described as follows: HUVEC growth inhibition – cell-based, human, primary screen (AID 575;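 active = viability at or below 30% in both replicate assays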;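 note: 100% = median of untreated cell wells with 0.1% DMSO on each plate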). Particulars: HUVEC proliferation, CellTiter-Glo luminescence, 72 h; at 10 µM; stronger effect = lower value. The gist of the method:
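Assay system: primary human umbilical vein endothelial cells / Buffer or medium: endothelial basal medium with 2% FBS plus growth supplements / Compound dosing: one dose, 10 µM final, 0.1% DMSO / Timing: 72 h treatment at 37 °C / Signal: CTG luminescence / Benchmarks: 32 DMSO-only cell-control wells (high), 32 MePR drug-control wells (low) per plate / Plate: collagen-coated 384-well format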

A short description of test [5]: growth inhibitors of H69AR lung tumor, primary screen, human, duplicate replicates (AID 580;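 active = viability at or under a set limit in both replicates, limit being median viability minus 3 SD, cut at about 48% in these data, passing the limit was not always enough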;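 note: 100% = mean luminescence of untreated wells and 0% = no signal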). The conditions noted are these: H69AR lung tumor cells viability, ATP luminescence, 72 h; at 10 µM; stronger effect = lower value.
Test [6] in a line: reversal of MRP1-mediated doxorubicin resistance, pilot screen, H69AR cells, doxorubicin co-treatment (AID 601). Particulars: CellTiter-Glo, 72 h, at 10 µM; for differential viability (reversal): stronger effect = higher value.
Test [7] is described as follows: 384-well plate pilot, post-Golgi transport modulator project, inhibition of yeast transport mutant growth (AID 636; in the data active = inhibition above about 31%). The conditions noted are these: absorbance 615 nm, about 18 h, stronger effect = higher value.
Test [8] can be described thus: growth suppression of yeast trafficking mutant, preliminary HTS, modulators of trafficking downstream of Golgi apparatus project, 1536-format plate, OD 615 nm (AID 637; in the data active = inhibition above about 30%). Particulars: yeast transport mutant growth, absorbance 615 nm, 18 h; stronger effect = higher value.
Where [9] appears, read: H69AR cells + 2 uM doxorubicin, measured here: viability with 2 uM doxorubicin, stronger effect = lower value.
The mark [10] stands for this setting: H69AR cells, compound alone cytotoxicity.

The term viability denotes a read-out of living cells in per cent, often relative to untreated cells. As a reminder, the inhibition is the relative decrease from the control value, in per cent. Take `COc1cccc(OCCOCCN(C)CCO)c1`: the viability in test [1] was 124%; in test [3], 124% (inactive); in test [4] it was 84.4% (inactive); in test [5] it was 97.3% (inactive); in test [6] (setting [9]), 89.6%; in test [6] (setting [10]), 97.3%. The Her2 level in test [2] was 124% (inactive). The differential viability (reversal) in test [6] (H69AR cells + 2 uM doxorubicin) is 7.71% (inactive). In addition, the inhibition in test [7] is -4.93% (inactive); in test [8], -1.45% (inactive).
In the case of `CCOc1cc(NC(=O)c2ccco2)c(OCC)cc1NC(=O)COc1ccccc1C`, the viability in test [1] was 67%; in test [3] it was 67% (inactive); in test [4] it was 60.9% (inactive); in test [5], 7.87% (active); in test [6] (setting [9]) it was 12.4%; in test [6] (setting [10]), 7.87%. In addition, the Her2 level in test [2] is 77.5% (inactive). Moreover, in test [6] (H69AR cells + 2 uM doxorubicin), the differential viability (reversal) was -4.53% (inactive). Further, the inhibition in test [7] was -5.6% (inactive); in test [8], -6.19% (inactive).
Take `CC(C)Oc1ccc(C2C(C(=O)c3ccco3)=C(O)C(=O)N2CCCN(C)C)cc1` (stereo not given): the viability in test [1] was 89%; in test [3], 89% (inactive); in test [4], 118% (inactive); in test [5] it was 110% (inactive); in test [6] (setting [9]) it was 102%; in test [6] (setting [10]), 110%. For the same compound, in test [2], the Her2 level was 99.5% (inactive). The differential viability (reversal) in test [6] (H69AR cells + 2 uM doxorubicin) was 8.15% (inactive). The inhibition was -1.18% (inactive) in test [7] and 8.2% (inactive) in test [8].
Turning to `CCCCCC(=O)N1CC2(C)CN(C(=O)CCCCC)CC(C)(C1)C2=O`, the viability in test [1] is 87%; in test [3], 87% (inactive); in test [4] it was 96.9% (inactive); in test [5], 87.5% (inactive); in test [6] (setting [9]), 83.4%; in test [6] (setting [10]) it was 87.5%. Besides, in test [2], the Her2 level is 93% (inactive). Moreover, the differential viability (reversal) in test [6] (H69AR cells + 2 uM doxorubicin) was 4.14% (inactive). In addition, the inhibition in test [7] is 0.9% (inactive); in test [8], 6.67% (inactive).
For the compound `CC(C)(C)c1nc(CN2CCOCC2)ccc1O`, the viability in test [1] is 109%; in test [3], 109% (inactive); in test [4], 106% (inactive); in test [5], 101% (inactive); in test [6] (setting [9]) it was 96.6%; in test [6] (setting [10]), 101%. Further, the Her2 level in test [2] was 96.5% (inactive). In addition, in test [6] (H69AR cells + 2 uM doxorubicin), the differential viability (reversal) was 4.21% (inactive). Further, the inhibition in test [7] is -7.03% (inactive); in test [8] it was -0.82% (inactive).
Take `Cc1ccc2occ(CN3CCN(c4ccccc4)CC3)c(=O)c2c1`: the viability in test [1] is 104%; in test [3], 104% (inactive); in test [4], 89% (inactive); in test [5], 87.5% (inactive); in test [6] (setting [9]), 94.2%; in test [6] (setting [10]), 87.5%. For the same compound, the Her2 level in test [2] was 104% (inactive). In test [6] (H69AR cells + 2 uM doxorubicin), the differential viability (reversal) is -6.67% (inactive). For the same compound, the inhibition in test [7] is -1.04% (inactive); in test [8], -3.77% (inactive).
As for `CC(=O)c1ccc(NC(=O)c2cc(CC(C)C)on2)cc1`, the viability in test [1] is 93%; in test [3], 93% (inactive); in test [4], 120% (inactive); in test [5], 89.2% (inactive); in test [6] (setting [9]), 91.1%; in test [6] (setting [10]), 89.2%. For the same compound, the Her2 level in test [2] is 114% (inactive). The differential viability (reversal) in test [6] (H69AR cells + 2 uM doxorubicin) was -1.95% (inactive). For the same compound, the figures for the inhibition in test [7] and in test [8] were 6.15% (inactive) and -8.67% (inactive), respectively.
`Cn1cnnc1Sc1nc2c(c(=O)n(C)c(=O)n2C)n1C`: the viability in test [1] is 87%; in test [3], 87% (inactive); in test [4], 107% (inactive); in test [5], 102% (inactive); in test [6] (setting [9]) it was 96.5%; in test [6] (setting [10]), 102%. Moreover, in test [2], the Her2 level was 98.5% (inactive). The differential viability (reversal) in test [6] (H69AR cells + 2 uM doxorubicin) was 5.7% (inactive). Moreover, the figures for the inhibition in test [7] and in test [8] were -0.79% (inactive) and -9.09% (inactive), respectively.
Consider `COc1ccccc1C(=O)N1CCCC(c2nc(-c3cc(OC)c(OC)c(OC)c3)no2)C1` (stereo not given), for which the viability in test [1] is 120%; in test [3], 120% (inactive); in test [4] it was 99.4% (inactive); in test [5], 78.8% (inactive); in test [6] (setting [9]), 55.6%; in test [6] (setting [10]), 78.8%. Besides, the Her2 level in test [2] was 90% (inactive). Further, the differential viability (reversal) in test [6] (H69AR cells + 2 uM doxorubicin) was 23.2% (inactive). For the same compound, the inhibition in test [7] is -6.71% (inactive); in test [8] it was 7.3% (inactive).
As for `O=C(CCn1c(=O)oc2ccccc21)NCCN1CCc2ccccc2C1`, the viability in test [1] is 77%; in test [3], 77% (inactive); in test [4], 95.2% (inactive); in test [5], 94.4% (inactive); in test [6] (setting [9]), 78.4%; in test [6] (setting [10]) it was 94.4%. Further, the Her2 level in test [2] was 79% (inactive). In test [6] (H69AR cells + 2 uM doxorubicin), the differential viability (reversal) is 16% (inactive). The inhibition in test [7] was -2.24% (inactive); in test [8], 3.02% (inactive).
With `O=C(CSc1nc2ccccc2nc1SCC(=O)N1CCOCC1)N1CCOCC1`, the viability in test [1] is 100%; in test [3], 100% (inactive); in test [4], 110% (inactive); in test [5] it was 95.7% (inactive); in test [6] (setting [9]), 94.5%; in test [6] (setting [10]), 95.7%. The Her2 level in test [2] is 98% (inactive). Also, the differential viability (reversal) in test [6] (H69AR cells + 2 uM doxorubicin) was 1.15% (inactive). For the same compound, the inhibition was -1.03% (inactive) in test [7] and 0.17% (inactive) in test [8].
As for `Cn1c(=O)cc(OCC(=O)NCCCN2CCN(Cc3ccccc3)CC2)c2ccccc21`, the viability in test [1] was 90.5%; in test [3], 90.5% (inactive); in test [4], 81.3% (inactive); in test [5], 103% (inactive); in test [6] (setting [9]) it was 84.8%; in test [6] (setting [10]), 103%. In addition, the Her2 level in test [2] is 104% (inactive). Also, the differential viability (reversal) in test [6] (H69AR cells + 2 uM doxorubicin) was 17.9% (inactive). The inhibition in test [7] was -0.93% (inactive); in test [8], -7.87% (inactive).
As to `CCCCOc1ccccc1NC(=O)c1ccco1`, the viability in test [1] was 87%; in test [3], 87% (inactive); in test [4], 76.6% (inactive); in test [5], 62.9% (inactive); in test [6] (setting [9]), 77.3%; in test [6] (setting [10]), 62.9%. Further, the Her2 level in test [2] is 93% (inactive). For the same compound, the differential viability (reversal) in test [6] (H69AR cells + 2 uM doxorubicin) is -14.4% (inactive). Moreover, the inhibition in test [7] is -0.93% (inactive); in test [8], -0.16% (inactive).
In the case of `CCOC(=O)c1cccc(NC(=O)CSc2nc3cccnc3n2C)c1`, the viability in test [1] was 86.5%; in test [3], 86.5% (inactive); in test [4] it was 71.4% (inactive); in test [5], 93.2% (inactive); in test [6] (setting [9]) it was 94.7%; in test [6] (setting [10]) it was 93.2%. For the same compound, the Her2 level in test [2] was 94.5% (inactive). Also, the differential viability (reversal) in test [6] (H69AR cells + 2 uM doxorubicin) is -1.5% (inactive). In addition, the inhibition in test [7] was -5.14% (inactive); in test [8], 1.8% (inactive).
`Cc1ccc(-n2ncc3c(N4CCN(c5ccc(F)cc5)CC4)ncnc32)c(C)c1`: the viability in test [1] was 87.5%; in test [3], 87.5% (inactive); in test [4], 91.8% (inactive); in test [5], 71.4% (inactive); in test [6] (setting [9]), 39.6%; in test [6] (setting [10]), 71.4%. Also, the Her2 level in test [2] was 94.5% (inactive). The differential viability (reversal) in test [6] (H69AR cells + 2 uM doxorubicin) is 31.8% (inactive). The inhibition in test [7] was 0.26% (inactive); in test [8], -3.55% (inactive).
As for `COc1ccc(-c2cn3cc(C)ccc3n2)cc1OC`, the viability in test [1] was 108%; in test [3] it was 108% (inactive); in test [4] it was 91.5% (inactive); in test [5] it was 63.7% (inactive); in test [6] (setting [9]) it was 63.1%; in test [6] (setting [10]), 63.7%. The Her2 level in test [2] was 88% (inactive). Also, in test [6] (H69AR cells + 2 uM doxorubicin), the differential viability (reversal) is 0.63% (inactive). The inhibition in test [7] is -5.26% (inactive); in test [8], -1.64% (inactive).
